Results published in PubChem BioAssay.
Active and inactive are the calls of the source.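 The calls were made as follows, unless noted: active = viability at or below 10% of carrier control in both of two separate runs; inconclusive = viability at or below 10% in only one of the two runs; inactive = the rest.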

Tests used:
[1] = reducers of endogenous Her2 protein level, primary screen, SKBR3 breast tumor cells, AlphaScreen, ATP viability (AID 461;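 active = Her2 level under about 52% in both replicate screens, with viability over 70% of control, limit read from the data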;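 as to Her2 level: lower value means less Her2 protein in the cells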;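 as to viability: percent of carrier control wells set as 100% viability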); settings: 18-24 h, measured here: SKBR3 viability, ATP luminescence, at 10 µM
[2] = target: Receptor tyrosine-protein kinase erbB-2 (Homo sapiens) (UniProt P04626); assay: as above; settings: 18-24 h, at 10 µM, stronger effect = lower value
[3] = SK-BR-3 cell growth inhibitors, pilot screen, 24 h, human (AID 572); settings: SK-BR-3 viability, CellTiter-Glo luminescence, at 10 µM, stronger effect = lower value;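 also: compound exposure lasted between 18 and 24 h rather than exactly 24 h; 100% = carrier-treated control wells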
[4] = HUVEC growth inhibition – cell-based, human, primary screen (AID 575;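 active = viability at or below 30% in both replicate assays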;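 also: 100% = median of untreated cell wells with 0.1% DMSO on each plate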); settings: HUVEC proliferation, CellTiter-Glo luminescence, 72 h; at 10 µM; stronger effect = lower value
Outline: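 Timing: 72 h treatment at 37 °C; material: HUVEC primary cells; technique: CellTiter-Glo luminescence measuring cellular ATP; controls: vehicle and MePR control wells; measure: percent of median DMSO-control luminescence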

[5] = growth inhibitors of H69AR lung tumor, primary screen, human, duplicate replicates (AID 580;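 active = viability at or under a set limit in both replicates, limit being median viability minus 3 SD, cut at about 48% in these data, passing the limit was not always enough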;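 also: 100% = mean luminescence of untreated wells and 0% = no signal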); settings: H69AR lung tumor cells viability, ATP luminescence, 72 h; at 10 µM; stronger effect = lower value
[6] = reversal of MRP1-mediated doxorubicin resistance, pilot screen, H69AR cells, doxorubicin co-treatment (AID 601;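 active = viability loss from added drug above about 55%, and viability with drug at most 40%, in both replicates, limit read from the data, passing the limit was not always enough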); settings: CellTiter-Glo, 72 h, at 10 µM; for differential viability (reversal): stronger effect = higher value
[7] = 384-well plate pilot, post-Golgi transport modulator project, inhibition of yeast transport mutant growth (AID 636; in the data active = inhibition above about 31%); settings: absorbance 615 nm, about 18 h, stronger effect = higher value
[8] = growth suppression of yeast trafficking mutant, preliminary HTS, modulators of trafficking downstream of Golgi apparatus project, 1536-format plate, OD 615 nm (AID 637; in the data active = inhibition above about 30%); settings: yeast transport mutant growth, absorbance 615 nm, 18 h; stronger effect = higher value
[9] = H69AR cells + 2 uM doxorubicin, measured here: viability with 2 uM doxorubicin, stronger effect = lower value
[10] = H69AR cells, compound alone cytotoxicity

Chain of Receptor tyrosine-protein kinase erbB-2 (Homo sapiens) (P04626 whole entry, looked up): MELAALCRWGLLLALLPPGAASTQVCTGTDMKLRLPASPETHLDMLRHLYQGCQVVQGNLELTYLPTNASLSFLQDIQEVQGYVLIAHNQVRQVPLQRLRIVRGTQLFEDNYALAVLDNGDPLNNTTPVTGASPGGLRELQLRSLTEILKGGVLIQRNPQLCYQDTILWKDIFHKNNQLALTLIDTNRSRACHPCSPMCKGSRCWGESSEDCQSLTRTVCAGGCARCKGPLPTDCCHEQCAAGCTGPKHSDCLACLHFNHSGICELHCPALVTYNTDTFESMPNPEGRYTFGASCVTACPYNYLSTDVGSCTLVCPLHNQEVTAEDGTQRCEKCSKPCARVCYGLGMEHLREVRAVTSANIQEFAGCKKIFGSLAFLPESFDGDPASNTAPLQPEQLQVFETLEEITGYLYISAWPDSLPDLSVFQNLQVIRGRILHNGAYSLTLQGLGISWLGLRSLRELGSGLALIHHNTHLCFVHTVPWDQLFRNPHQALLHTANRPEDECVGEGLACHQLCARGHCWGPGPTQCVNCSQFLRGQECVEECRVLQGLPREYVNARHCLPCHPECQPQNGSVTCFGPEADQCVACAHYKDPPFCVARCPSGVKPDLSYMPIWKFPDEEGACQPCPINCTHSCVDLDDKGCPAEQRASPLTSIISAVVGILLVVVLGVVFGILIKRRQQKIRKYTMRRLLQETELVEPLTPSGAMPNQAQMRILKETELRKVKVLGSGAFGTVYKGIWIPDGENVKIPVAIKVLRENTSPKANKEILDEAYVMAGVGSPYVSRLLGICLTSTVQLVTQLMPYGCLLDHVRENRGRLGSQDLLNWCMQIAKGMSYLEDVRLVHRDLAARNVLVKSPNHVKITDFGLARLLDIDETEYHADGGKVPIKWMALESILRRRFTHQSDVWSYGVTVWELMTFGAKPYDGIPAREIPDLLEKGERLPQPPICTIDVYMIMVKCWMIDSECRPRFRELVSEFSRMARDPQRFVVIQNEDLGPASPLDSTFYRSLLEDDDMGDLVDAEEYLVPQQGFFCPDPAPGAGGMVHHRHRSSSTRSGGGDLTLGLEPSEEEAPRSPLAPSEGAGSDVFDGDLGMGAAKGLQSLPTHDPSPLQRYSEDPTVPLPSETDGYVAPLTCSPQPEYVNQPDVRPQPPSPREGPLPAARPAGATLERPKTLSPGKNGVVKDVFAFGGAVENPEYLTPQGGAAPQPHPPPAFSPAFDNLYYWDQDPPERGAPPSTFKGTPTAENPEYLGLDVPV

Compound	viability [1]	Her2 level [2]	viability [3]	viability [4]	viability [5]	differential viability (reversal) ([6]; H69AR cells + 2 uM doxorubicin)	viability [6, 9]	viability [6, 10]	inhibition [7]	inhibition [8]
COc1ccc(NC(=O)C23CCC(C)(C(=O)C2)C3(C)C)cc1 (stereo not given)	92.5%	102% (inactive)	92.5% (inactive)	105% (inactive)	102% (inactive)	2.21% (inactive)	99.3%	102%	-1.07% (inactive)	0.48% (inactive)
COc1ccc(C(=O)CN2C(=O)NC3(CCCc4ccccc43)C2=O)cc1OC (stereo not given)	98%	84.5% (inactive)	98% (inactive)	95.6% (inactive)	88.6% (inactive)	10.9% (inactive)	77.7%	88.6%	-1.87% (inactive)	2.42% (inactive)
CN(C)Cc1c(O)ccc2oc(Cc3ccccc3)cc12	90%	86% (inactive)	90% (inactive)	91.2% (inactive)	91% (inactive)	11% (inactive)	80%	91%	-6.67% (inactive)	-2.42% (inactive)
Cc1cncn1CCc1nc2c3ccccc3nc(=S)n2[nH]1	110%	88.5% (inactive)	110% (inactive)	89.2% (inactive)	88.8% (inactive)	-4.09% (inactive)	92.9%	88.8%	-3.68% (inactive)	-4.13% (inactive)
Fc1cccc(-c2cc3nc4c(c(N5CCN(c6cnccn6)CC5)n3n2)CCCC4)c1	104%	78% (inactive)	104% (inactive)	86.9% (inactive)	89.2% (inactive)	5.59% (inactive)	83.6%	89.2%	-5.58% (inactive)	0.16% (inactive)
CC(=O)c1cccc(NC(=O)NCc2ccccn2)c1	91%	87% (inactive)	91% (inactive)	92% (inactive)	97.6% (inactive)	6.09% (inactive)	91.5%	97.6%	-4.47% (inactive)	-4.17% (inactive)
O=C1CCC(c2ccccc2)N1C(=O)c1cccnc1 (stereo not given)	129%	95.5% (inactive)	129% (inactive)	105% (inactive)	98.8% (inactive)	8.63% (inactive)	90.2%	98.8%	-6.58% (inactive)	-4.29% (inactive)
Cc1nc2c(c(=O)n1CC1CCCO1)c1nc3ccccc3nc1n2CC(C)C (stereo not given)	96.5%	89.5% (inactive)	96.5% (inactive)	104% (inactive)	84.2% (inactive)	-9.93% (inactive)	94.1%	84.2%	2.63% (inactive)	0.81% (inactive)
CCCCOc1ccccc1NC(=O)c1ccco1	87%	93% (inactive)	87% (inactive)	76.6% (inactive)	62.9% (inactive)	-14.4% (inactive)	77.3%	62.9%	-0.93% (inactive)	-0.16% (inactive)
O=C(NCc1cccs1)C1CC(c2ccccc2O)=NO1 (stereo not given)	74%	78.5% (inactive)	74% (inactive)	63.4% (inactive)	104% (inactive)	16.5% (inactive)	87.3%	104%	-3.73% (inactive)	-0.33% (inactive)
CCc1cc2c(=O)c(-c3cscn3)coc2cc1O	108%	96% (inactive)	108% (inactive)	63.5% (inactive)	88.8% (inactive)	-13% (inactive)	102%	88.8%	-1.32% (inactive)	2.95% (inactive)
C#CC1(O)CC(C)N(C)C(C)C1 (stereo not given)	105%	85% (inactive)	105% (inactive)	85.3% (inactive)	91.9% (inactive)	13.6% (inactive)	78.3%	91.9%	-4.55% (inactive)	-4.6% (inactive)
CCCCn1c(CN2CCN(CCO)CC2)nc2ccccc21	84%	92% (inactive)	84% (inactive)	91.8% (inactive)	96% (inactive)	5.24% (inactive)	90.7%	96%	-0.39% (inactive)	-6.55% (inactive)
O=C(C1CCC(CNS(=O)(=O)c2cccc3cccnc23)CC1)N1CCCC1 (stereo not given)	98.5%	104% (inactive)	98.5% (inactive)	99.9% (inactive)	99.9% (inactive)	3.37% (inactive)	96.6%	99.9%	-1.07% (inactive)	-6.72% (inactive)
COc1cccc2cc(C(=O)N3CCc4ccccc43)c(=O)oc12	92%	74% (inactive)	92% (inactive)	95.2% (inactive)	94.2% (inactive)	4.2% (inactive)	90%	94.2%	-3.03% (inactive)	0.63% (inactive)
Cc1cc(C)nc(NS(=O)(=O)c2ccc(NC(=O)Cn3c(=O)oc4ccccc43)cc2)n1	89.5%	101% (inactive)	89.5% (inactive)	89% (inactive)	86.7% (inactive)	2.6% (inactive)	84.2%	86.7%	-0.9% (inactive)	2% (inactive)
O=C(CN1C(=O)CCSc2ccccc21)Nc1ccc2c(c1)OCO2	124%	85.5% (inactive)	124% (inactive)	97.6% (inactive)	103% (inactive)	0.09% (inactive)	103%	103%	-2.5% (inactive)	-4.13% (inactive)
O=C(COC(=O)c1cc(S(=O)(=O)N2CCOCC2)ccc1O)NCC1CCCO1 (stereo not given)	91.5%	85.5% (inactive)	91.5% (inactive)	98.7% (inactive)	91% (inactive)	-3.47% (inactive)	94.5%	91%	-6.4% (inactive)	8.36% (inactive)
COC(=O)C1C(=O)C2=C(CC1C)NC(=O)CC2c1ccccc1 (stereo not given)	102%	97% (inactive)	102% (inactive)	91.7% (inactive)	103% (inactive)	15.2% (inactive)	87.9%	103%	-3.55% (inactive)	5.33% (inactive)
COc1ccc(Cc2nc(-c3ccc(Br)cc3)no2)cc1	72.5%	106% (inactive)	72.5% (inactive)	92.8% (inactive)	98.2% (inactive)	-2.99% (inactive)	101%	98.2%	-0.13% (inactive)	-12.3% (inactive)
CCn1c(=O)cc(SCC(=O)Nc2ccc3c(c2)OCO3)c2ccccc21	97%	88% (inactive)	97% (inactive)	64.1% (inactive)	87.9% (inactive)	3.51% (inactive)	84.4%	87.9%	-2.5% (inactive)	-10.5% (inactive)
Cc1ccc(-c2nc(N)n(C(=O)c3cccnc3)n2)cc1	86.5%	87.5% (inactive)	86.5% (inactive)	95.1% (inactive)	105% (inactive)	19.1% (inactive)	85.7%	105%	-3.08% (inactive)	0.33% (inactive)
CCOC(=O)N1CCN(C(=O)CN(C)S(=O)(=O)c2ccc(OC)c(OC)c2)CC1	100%	94.5% (inactive)	100% (inactive)	104% (inactive)	91.5% (inactive)	3.21% (inactive)	88.3%	91.5%	-6.84% (inactive)	1.97% (inactive)
CC1(C)CC(=O)c2cnc(NC(=O)CSc3nc4ccccc4o3)nc2C1	96%	98.5% (inactive)	96% (inactive)	81.4% (inactive)	105% (inactive)	9.52% (inactive)	95.7%	105%	-4.46% (inactive)	0.83% (inactive)
O=C1NC(=O)C2(CCC(C(=O)O)C2)N1 (stereo not given)	93.5%	84% (inactive)	93.5% (inactive)	96.4% (inactive)	94.2% (inactive)	-0.33% (inactive)	94.5%	94.2%	-5.73% (inactive)	2.46% (inactive)
O=C(CSc1nnnn1C1CCCC1)NCc1ccc2c(c1)OCO2	86%	89% (inactive)	86% (inactive)	93.7% (inactive)	102% (inactive)	3.33% (inactive)	98.6%	102%	-6.22% (inactive)	2.46% (inactive)
Nc1nnc(SCCOc2ccccc2)s1	86.5%	80% (inactive)	86.5% (inactive)	72.1% (inactive)	97.4% (inactive)	9.2% (inactive)	88.2%	97.4%	-3.82% (inactive)	-2.73% (inactive)
COCCn1c(C)c(C(=O)O)sc1=S	99%	118% (inactive)	99% (inactive)	108% (inactive)	104% (inactive)	12.4% (inactive)	91.3%	104%	0.79% (inactive)	-6.5% (inactive)
CC(C)(C)c1ccc2c(c1)OCC(C(=O)O)O2 (stereo not given)	99.5%	106% (inactive)	99.5% (inactive)	99.3% (inactive)	106% (inactive)	9.5% (inactive)	96.3%	106%	0.55% (inactive)	-3.65% (inactive)
